# From ChEMBL document CHEMBL1145431, “Improved anti-osteoporosis potency and reduced endometrial membrane hyperplasia during hormone replacement therapy with estrogen-RGD peptide conjugates” (2007)
# Where a SMILES comes first, the peptide text is derived from it. The star is where a group is joined. X1 = C[C@]12CC[C@@H]3c4ccc(OCC(=O)*)cc4CC[C@H]3[C@@H]1CCC2O
# Tests used:
# [1] = test system: Mus musculus; experiment: Effect on dry weight of femurs in mouse at 0.1103 mmol/kg, po; format: functional, Femur
# Summary of the method: (§1)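 Female Kuiming mice (7 weeks old, 30.7 ± 3.1 g) under abdominal OVX, sham group abdominorotomy only. From day 5 after surgery, dosed orally once daily for 4 weeks at 110.3 × 10-3 mmol/kg in 0.5% CMC (0.2 mL), vehicle group CMC alone. Blood drawn retro-orbitally, then left femur and organs removed under pentobarbital (40.0 mg/kg, i.p.).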
# [2] = test system: Mus musculus; experiment: Effect on femur ash weight in mouse at 0.1103 mmol/kg, po; format: functional; summary of the method: as §1
# [3] = test system: Mus musculus; experiment: Effect on lenght of femur in mouse at 0.110 mmol/kg, po; format: functional; summary of the method: as §1
# [4] = test system: Mus musculus; experiment: Effect on calcium level in mouse at 0.1103 mmol/kg, po; format: functional; summary of the method: as §1
# [5] = test system: Mus musculus; experiment: Effect on phosphorus level in mouse at 0.110 mmol/kg, po; format: functional; summary of the method: as §1
# [6] = test system: Mus musculus; experiment: Effect on mineral content in mouse at 0.1103 mmol/kg, po; format: functional; summary of the method: as §1
# [7] = test system: Mus musculus; experiment: Effect on serum ALP level in mouse at 0.1103 mmol/kg, po; format: functional
# Summary of the method: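 Oral OVX Kuiming mouse model, dosed daily for 4 weeks at 110.3 × 10-3 mmol/kg in 0.5% CMC. Retro-orbital blood stood 30 min at room temperature and was spun at 3000 g for 20 min. Serum kept at -20 °C. Calcium read by o-methylphenolphthalein complexone, phosphorus by molybdenum blue, ALP by activity on disodium phenylphosphate substrate.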
# [8] = test system: Mus musculus; experiment: Effect on lung weight in mouse at 0.1103 mmol/kg, po; format: functional; summary of the method: as §1
# [9] = test system: Mus musculus; experiment: Effect on liver weight in mouse at 0.1103 mmol/kg, po; format: functional; summary of the method: as §1
# [10] = test system: Mus musculus; experiment: Increase in body weight in ovariectomized mouse at 0.1103 mmol/kg, ip once daily for 4 weeks; format: functional
# Summary of the method: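 Female Kuiming mice (30.7 ± 3.1 g) underwent abdominal OVX; the sham group had abdominorotomy only. From day 5 after surgery, i.p. dosing once daily for 4 weeks at 110.3 × 10-3 mmol/kg in aqueous 0.5% CMC. Body weight was recorded on the day of the last administration.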
# [11] = test system: Mus musculus; experiment: Effect on serum phosphorus level in ovariectomized mouse at 0.1103 mmol/kg, ip once daily for 4 weeks; format: functional
# Summary of the method: (§2)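 OVX Kuiming mice dosed i.p. daily for 4 weeks in 0.5% CMC. Blood taken retro-orbitally on the day after the last dose, stood 30 min, spun at 3000 g for 20 min, serum stored at -20 °C. Calcium by o-methylphenolphthalein complexone, phosphorus by molybdenum blue, ALP by activity with disodium phenylphosphate substrate.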
# [12] = test system: Mus musculus; experiment: Effect on dry weight of femurs in ovariectomized mouse at 0.1103 mmol/kg, ip once daily for 4 weeks; format: functional, Femur
# Summary of the method: (§3)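 Female Kuiming mice (7 weeks, 30.7 ± 3.1 g) ovariectomized, sham group abdominorotomy. From day 5, i.p. once daily for 4 weeks at 110.3 × 10-3 mmol/kg in 0.5% CMC. Left femur cleaned, length measured, defatted in chloroform-methanol (2:1, 2 × 3 h), dried 120 °C 6 h for dry weight, ashed 800 °C 8 h. Mineral content = ash/dry weight. Ash dissolved in 6 N HCl and diluted. Ca by o-methylphenolphthalein complexone, P by molybdenum blue. Lungs and livers weighed directly.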
# [13] = test system: Mus musculus; experiment: Effect on femur length in ovariectomized mouse at 0.1103 mmol/kg, ip once daily for 4 weeks; format: functional; summary of the method: as §3
# [14] = test system: Mus musculus; experiment: Effect on calcium level in ovariectomized mouse at 0.1103 mmol/kg, ip once daily for 4 weeks; format: functional; summary of the method: as §3
# [15] = test system: Mus musculus; experiment: Effect on spleen weight in ovariectomized mouse at 0.1103 mmol/kg, ip once daily for 4 weeks; format: functional
# Summary of the method: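 Female Kuiming mice (7 weeks old, 30.7 ± 3.1 g), abdominal OVX under pentobarbital (40.0 mg/kg i.p.). From day 5 after surgery, i.p. injection once daily for 4 weeks, compound in aqueous 0.5% CMC prepared just before use. The day after the last dose, mice were anesthetized and killed, and lungs, livers, spleens and uteri were removed and weighed directly. n = 12, ANOVA, p < 0.05.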
# [16] = test system: Mus musculus; experiment: Effect on mineral content in ovariectomized mouse at 0.1103 mmol/kg, ip once daily for 4 weeks; format: functional; summary of the method: as §3
# [17] = test system: Mus musculus; experiment: Effect on lung weight in ovariectomized mouse at 0.1103 mmol/kg, ip once daily for 4 weeks; format: functional; summary of the method: as §3
# [18] = test system: Mus musculus; experiment: Effect on dry weight of femurs in recipient mouse at 0.055 mmol/kg, ip; format: functional, Femur
# Summary of the method: (§4)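 Dose-response in OVX Kuiming mice, i.p. daily for 4 weeks in 0.5% CMC at 11.03, 55.15 or 110.3 × 10-3 mmol/kg. Left femur: length, then defatting, drying at 120 °C for 6 h (dry weight), ashing at 800 °C for 8 h. Ash/dry ratio gives mineral content. Ash Ca and P measured colorimetrically. Liver, lung and spleen weighed directly. n = 12, ANOVA.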
# [19] = test system: Mus musculus; experiment: Effect on femur ash weight in recipient mouse at 0.055 mmol/kg, ip; format: functional; summary of the method: as §4
# [20] = test system: Mus musculus; experiment: Effect on femur ash weight in recipient mouse at 0.011 mmol/kg, ip; format: functional; summary of the method: as §4
# [21] = test system: Mus musculus; experiment: Effect on femur length in recipient mouse at 0.055 mmol/kg, ip; format: functional; summary of the method: as §4
# [22] = test system: Mus musculus; experiment: Effect on phosphorous level in mouse femur at 0.055 mmol/kg, ip; format: functional; summary of the method: as §4
# [23] = test system: Mus musculus; experiment: Effect on mineral level in mouse femur at 0.055 mmol/kg, ip; format: functional; summary of the method: as §4
# [24] = test system: Mus musculus; experiment: Effect on serum phosphorous level in mouse at 0.055 mmol/kg, ip; format: functional
# Summary of the method: (§5)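 Dose-response in OVX Kuiming mice, i.p. daily for 4 weeks in 0.5% CMC at 11.03, 55.15 or 110.3 × 10-3 mmol/kg. Serum from retro-orbital blood (3000 g, 20 min). Calcium by o-methylphenolphthalein complexone, phosphorus by molybdenum blue, ALP by activity on disodium phenylphosphate. n = 12, ANOVA.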
# [25] = test system: Mus musculus; experiment: Effect on serum phosphorous level in mouse at 0.011 mmol/kg, ip; format: functional; settings: in the assay text read “0.11 mmol/kg” for “0.011 mmol/kg”; summary of the method: as §5
# [26] = test system: Mus musculus; experiment: Effect on serum ALP level in mouse at 0.055 mmol/kg, ip; format: functional; summary of the method: as §5
# [27] = test system: Mus musculus; experiment: Effect on liver weight in mouse at 0.055 mmol/kg, ip; format: functional; summary of the method: as §4
# [28] = test system: Mus musculus; experiment: Effect on liver weight in mouse at 0.011 mmol/kg, ip; format: functional; summary of the method: as §4
# [29] = test system: Mus musculus; experiment: Effect on lung weight in mouse at 0.011 mmol/kg, ip; format: functional; summary of the method: as §4
# [30] = test system: Mus musculus; experiment: Effect on spleen weight in mouse at 0.011 mmol/kg, ip; format: functional; summary of the method: as §4
# [31] = test system: Mus musculus; experiment: Effect on uterus weight in mouse at 0.055 mmol/kg, ip; format: functional
# Summary of the method: (§6)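 Dose study in abdominally ovariectomized female Kuiming mice (30.7 ± 3.1 g). Daily i.p. dosing in aqueous 0.5% CMC from day 5 after surgery for 4 weeks, at 110.3, 55.15 or 11.03 × 10-3 mmol/kg. Liver, lung, spleen and uterus were removed after pentobarbital euthanasia and weighed. n = 12, ANOVA, p < 0.05.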
# [32] = test system: Mus musculus; experiment: Effect on uterus weight in mouse at 0.011 mmol/kg, ip; format: functional; summary of the method: as §6
# [33] = test system: Mus musculus; experiment: Effect on uterus weight in mouse at 0.1103 mmol/kg, po; format: functional
# [34] = test system: Mus musculus; experiment: Effect on serum phosphorous level in mouse at […] mmol/kg, ip; format: functional; summary of the method: as §2
# [35] = test system: Mus musculus; experiment: Effect on serum calcium level in mouse at 0.1103 mmol/kg, ip; format: functional; summary of the method: as §2
Structure (SMILES),Activity [1],Activity [2],Activity [3],Activity [4],Activity [5],Ratio [6],Activity [7],Activity [8],Activity [9],Activity [10],Activity [11],Activity [12],Activity [13],Activity [14],Activity [15],Ratio [16],Activity [17],Activity [18],Activity [19],Activity [20],further results
C[C@]12CC[C@@H]3c4ccc(OCC(=O)N[C@@H](CCCNC(=N)N)C(=O)NCC(=O)N[C@@H](CC(=O)O)C(=O)N[C@@H](CO)C(=O)O)cc4CC[C@H]3[C@@H]1CCC2O (stereo not given in full) (X1-RGDS-OH),68.6 mg,30.4 mg,1.635 cm,51.988%,24.994%,52.2%,35.211 U/L,166 mg,1.329 g,35.2 g,1.599 mmol/L,63.4 mg,1.642 cm,54.885%,124 mg,0.582,173 mg,56.3 mg,31.6 mg,18.1 mg,Activity [21]: 1.622 cm; Activity [22]: 24.274%; Ratio [23]: 0.479; Activity [24]: 1.607 mmol/L; Activity [25]: 1.599 mmol/L; Activity [26]: 33.616 U/L; Activity [27]: 1.397 g; Activity [28]: 1.42 g; Activity [29]: 181 mg; Activity [30]: 125 mg; Activity [31]: 48.6 mg; Activity [32]: 52.8 mg; Activity [33]: 43.2 mg; Activity [34]: 1.599 mmol/L; Activity [35]: 2.014 mmol/L
CC(C)[C@H](NC(=O)[C@H](CC(=O)O)NC(=O)CNC(=O)[C@H](CCCNC(=N)N)NC(=O)COc1ccc2c(c1)CC[C@@H]1[C@@H]2CC[C@]2(C)C(O)CC[C@@H]12)C(=O)O (stereo not given in full) (X1-RGDV-OH),68.4 mg,33.7 mg,1.614 cm,52.197%,24.997%,51.9%,34.521 U/L,163 mg,1.337 g,35.2 g,1.6 mmol/L,63.7 mg,1.64 cm,58.35%,132 mg,0.63,162 mg,57.5 mg,32.3 mg,20.6 mg,Activity [21]: 1.643 cm; Activity [22]: 24.315%; Ratio [23]: 0.539; Activity [24]: 1.586 mmol/L; Activity [25]: 1.6 mmol/L; Activity [26]: 32.786 U/L; Activity [27]: 1.462 g; Activity [28]: 1.48 g; Activity [29]: 188 mg; Activity [30]: 156 mg; Activity [31]: 57.6 mg; Activity [32]: 55.7 mg; Activity [33]: 40.7 mg; Activity [34]: 1.6 mmol/L; Activity [35]: 2.005 mmol/L
C[C@]12CC[C@@H]3c4ccc(OCC(=O)N[C@@H](CCCNC(=N)N)C(=O)NCC(=O)N[C@@H](CC(=O)O)C(=O)N[C@@H](Cc5ccccc5)C(=O)O)cc4CC[C@H]3[C@@H]1CCC2O (stereo not given in full) (X1-RGDF-OH),63.1 mg,28.7 mg,1.626 cm,53.001%,25.532%,52.5%,33.7 U/L,165 mg,1.339 g,33.1 g,1.605 mmol/L,64.2 mg,1.635 cm,56.69%,131 mg,0.585,169 mg,53.9 mg,31.6 mg,20.8 mg,Activity [21]: 1.624 cm; Activity [22]: 24.845%; Ratio [23]: 0.504; Activity [24]: 1.602 mmol/L; Activity [25]: 1.605 mmol/L; Activity [26]: 33.746 U/L; Activity [27]: 1.407 g; Activity [28]: 1.57 g; Activity [29]: 174 mg; Activity [30]: 145 mg; Activity [31]: 55.3 mg; Activity [32]: 60.6 mg; Activity [33]: 47.5 mg; Activity [34]: 1.605 mmol/L; Activity [35]: 2.015 mmol/L
